Results of several laboratories.
Compare with care: the assays were run in different laboratories.
Effect on: cell growth or viability

Structure (SMILES)	cell line	test	setting	measurement	result
Nc1nc2ccc(-c3c/c(=N\c4ccccc4NC(=O)CCN4CCOCC4)c4ccccc4o3)cc2o1	MDA-MB-468	CCK-8	1 µM	inhibition	0.34%
O=C(CCCCCCSc1ccc2ccccc2c1)NO	HBL1	ATP luminescence	0.5 µM, 5 days	viability	113%
COCc1ccc(-c2nn(Cc3ccccc3)c3ccccc23)o1	RBE	ATP luminescence	46 µM, 72 h	inhibition	49%
C[C@H](N)C(=O)Nc1ccccc1/N=c1\cc(-c2ccc3c(c2)OCO3)oc2ccccc12	MDA-MB-468	CCK-8	1 µM	inhibition	6.3%
O=C(NC1CCCCC1)c1ccc(-c2nc3ccc4[nH]ncc4c3c3c2CCCC3)cc1	MV4-11	resazurin	72 h	GI50	4300 nM
OCc1ccc(-c2nn(Cc3ccccc3)c3ccccc23)s1	RBE	ATP luminescence	46 µM, 72 h	inhibition	30%
COc1ccc2/c(=N/c3ccccc3NC(=O)[C@@H](N)C(C)(C)C)cc(-c3ccc4c(c3)OCCO4)oc2c1	MDA-MB-468	CCK-8	1 µM	inhibition	10.8%
CN1CCN(C(=O)c2ccc(-c3nc4ccc5[nH]ncc5c4c4c3CCCC4)cc2)CC1	MV4-11	resazurin	72 h	GI50	1300 nM
COc1cccc(Cn2nc(-c3ccc(CN)o3)c3ccccc32)c1	RBE	ATP luminescence	46 µM, 72 h	inhibition	78%
O=C(NCCCN1CCCCC1)c1ccc(-c2nc3ccc4[nH]ncc4c3c3c2CCCC3)cc1	MV4-11	resazurin	72 h	GI50	2400 nM
O=C(Nc1ccccc1/N=c1\cc(-c2ccc3c(c2)OCO3)oc2ccccc12)N1CCNCC1	MDA-MB-468	CCK-8	1 µM	inhibition	-5.89%
CN(C)CCN(C)C(=O)c1ccc(-c2nc3ccc4[nH]ncc4c3c3c2CCCCC3)cn1	MV4-11	resazurin	72 h	GI50	581 nM
OCc1coc(-c2nn(Cc3ccccc3)c3ccccc23)n1	RBE	ATP luminescence	46 µM, 72 h	inhibition	32%
Cc1n[nH]c2ccc3nc(-c4ccc(C(=O)NCCN(C)C)cc4F)c4c(c3c12)CCCC4	MV4-11	resazurin	72 h	GI50	27 nM
OCc1ccc(-c2nn(Cc3ccc(F)cc3)c3ccccc23)o1	RBE	ATP luminescence	46 µM, 72 h	inhibition	66%
C[C@H](N)C(=O)Nc1ccccc1/N=c1\cc(-c2ccc3c(c2)OCCO3)oc2cc(F)ccc12	MDA-MB-468	CCK-8	1 µM	inhibition	12.8%
CN(C)CCNC(=O)c1ccc(-c2nc3ccc4[nH]ncc4c3c3c2CCCCC3)nc1	MV4-11	resazurin	72 h	GI50	236 nM
COCCC(=O)Nc1ccccc1/N=c1\cc(-c2ccc3nc(N)oc3c2)oc2ccccc12	MDA-MB-468	CCK-8	1 µM	inhibition	0.9%
O=C(Nc1cccc(Br)c1)c1cccc(S(=O)(=O)N2CCCCCC2)c1	HBL1	ATP luminescence	1 µM, 5 days	viability	101%
NCc1ccc(-c2nn(Cc3ccccn3)c3cccnc23)o1	RBE	ATP luminescence	46 µM, 72 h	inhibition	74%
